The source of these data is ChEMBL document CHEMBL4680254, “Design, synthesis and discovery of 2(1H)-quinolone derivatives for the treatment of pulmonary fibrosis through inhibition of TGF-β/smad dependent and independent pathway” (Eur J Med Chem, 2020).

Series [1] relates to NRK-49F. In words: Inhibition of TGF-beta-induced collagen accumulation in rat NRK-49F cells at 10 uM incubated for 2 days by PSR staining based microscopic analysis relative to control. Format: functional. The settings on record: 48 h, time 2 day. The method in brief: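 NRK-49F cells were grown 3 days in DMEM with 5% FBS, then 2 days in DMEM with 1% ITS. Next came 2 days with TGF-β 5 ng/ml plus or minus compound 10 µM. Cells were fixed in 4% paraformaldehyde and stained 4 h with 0.1% Picrosirius Red, then rinsed with acetic acid. Dye was eluted with 0.1 M NaOH and OD read at 540 nm. Inhibition = […] ×100%, in triplicate.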

The test system of another series is L929. The experiment in a line: Antimigratory activity in mouse L929 cells assessed as inhibition of TGF-beta-induced cell migration at 10 uM incubated for 24 hrs by wound healing assay. Format: functional, cell-based. The method in brief:
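Mouse L929 fibroblasts (MEM, 10% FBS, 37 °C, 5% CO₂) were grown to confluence and scratched with a pipette tip to a 100 µm wound. They were then kept in serum-free medium with or without TGF-β 5 ng/ml and compound 10 µM for 24 h. Wounds were imaged by light microscopy at 0, 12 and 24 h.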

The subject of series [2] is NRK-49F. The experiment in a line: Inhibition of TGF-beta-induced collagen-1 protein expression in rat NRK-49F cells at 20 to 40 uM incubated for 24 hrs by Western blotting analysis. The conditions noted are these: dose 20-40 µM. The series is classed as functional, cell-based.
In series [3] the test system is NRK-49F. The experiment in a line: Inhibition of TGF-beta-induced alpha-SMA protein expression in rat NRK-49F cells at 20 to 40 uM incubated for 24 hrs by Western blotting analysis. The series is classed as functional, cell-based. The settings on record: dose 20-40 µM.
Series [4] can be described thus: Oral bioavailability in Sprague-Dawley rat at 5 mg/kg. The conditions noted are these: in vivo. The series is classed as ADME, organism-based. The method in brief: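 Rats were given a single 5 mg/kg dose intravenously or orally, and plasma concentration–time curves were followed. t1/2, tmax, AUC0-t and oral bioavailability (n = 5) were derived from these curves.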

Series [5] concerns Mus musculus. In words: Anti-fibrotic activity in C57BL/6 mouse model of bleomycin-induced lung fibrosis assessed as reduction in collagen deposition by measuring hydroxyproline content in lung at 50 mg/kg, po administered for 30 days starting from day 1 post bleomycin treatment. Format: functional, organism-based. The settings on record: time 30.0 day. The method in brief:
(§1)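 In the bleomycin mouse model (male C57BL/6, 8 weeks, 3 U/kg intratracheal in saline, n=10 per group), daily oral dosing ran days 1–30 or days 8–21. Right lungs were dried, acid hydrolysed, filtered and brought to pH 6.5–8.0. Hydroxyproline was read by chloramine-T spectrophotometry with a kit.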

Series [6] relates to Mus musculus. In words: Anti-fibrotic activity in C57BL/6 mouse model of bleomycin-induced lung fibrosis assessed as reduction in collagen deposition by measuring hydroxyproline content in lung at 50 mg/kg, po administered for […] starting from day 8 post bleomycin treatment. The series is classed as functional, organism-based. The settings on record: time 14.0 day. The gist of the method: as §1

Series [7] has as its system Mus musculus. The experiment in a line: Anti-fibrotic activity in C57BL/6 mouse model of bleomycin-induced lung fibrosis assessed as survival rate at 50 mg/kg, po administered for 30 days starting from day 1 post bleomycin treatment. Format: functional, organism-based. The conditions noted are these: time 30.0 day. The gist of the method: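 Survival was followed in male C57BL/6 mice (8 weeks, n=10 per group) after one intratracheal bleomycin dose of 3 U/kg in 0.075 mL saline. Oral dosing was daily, days 1–30 (prevention) or days 8–21 (treatment), with survival curves plotted.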

In series [8] the test system is Mus musculus. In words: Anti-fibrotic activity in C57BL/6 mouse model of bleomycin-induced lung fibrosis assessed as protection of alveolar tissue structure at 50 mg/kg, po administered for 30 days starting from day 1 post bleomycin treatment by hematoxylin and eosin staining based microscopic analysis. The settings on record: time 30.0 day. Format: functional, organism-based. The method in brief:
(§2)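 Male C57BL/6 mice, 8 weeks old, n=10 per group; lung fibrosis from one intratracheal instillation of bleomycin 3 U/kg in 0.075 mL saline, saline-only controls. Daily oral dosing days 1–30 (prevention) or days 8–21 (treatment). Left lungs fixed in 10% formalin 24 h, paraffin-embedded, 5 µm sections stained with H&E (also Masson's trichrome) and examined by microscopy.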

Series [9] deals with Mus musculus. The experiment in a line: Anti-fibrotic activity in C57BL/6 mouse model of bleomycin-induced lung fibrosis assessed as reduction in inflammatory cell infiltration at 50 mg/kg, po administered for 30 days starting from day 1 post bleomycin treatment by hematoxylin and eosin staining based microscopic analysis. The conditions noted are these: time 30.0 day. The series is classed as functional, organism-based. The gist of the method:
as §2

Series [10] has as its system Mus musculus. In words: Anti-fibrotic activity in C57BL/6 mouse model of bleomycin-induced lung fibrosis assessed as protection of alveolar tissue structure at 50 mg/kg, po administered from day 8 to day 21 post bleomycin treatment by hematoxylin and eosin staining based microscopic analysis. The conditions noted are these: time 14.0 day.
Series [11] in a line: Cytotoxicity against rat NRK-49F cells assessed as cell survival rate at 10 uM incubated for 72 hrs by MTT assay. Format: cell-based. The settings on record: read-out: Activity. The method in brief: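 NRK-49F cells were seeded at 0.5×10^5 cells/ml, cultured overnight, then exposed to compound 10 µM for 72 h. MTT was added and incubated 4 h, formazan dissolved in DMSO and absorbance read. Survival = (treated − zero)/(blank − zero) A ×100%, done in triplicate.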

For series [12], the system named is NRK-49F. The experiment in a line: Inhibition of TGF-beta-induced collagen accumulation in rat NRK-49F cells incubated for 2 days by PSR staining based microscopic analysis. The conditions noted are these: 48 h. Format: functional, cell-based.

The source made the active and inactive calls. The calls are words filed in the database; no cut-off is given here.

`COC(=O)c1ccc2c(c1)NC(=O)/C2=C(\Nc1ccc(N(C)C(=O)CN2CCN(C)CC2)cc1)c1ccccc1` [NINTEDANIB] registered an inhibition at 10 µM with NRK-49F [1] of 95.5%. Moreover, the inhibition result in the series with L929, with NRK-49F [2] and in the series with NRK-49F [3] was “Active” in each case. This molecule yielded a bioavailability in [4] of 12%. For the same molecule, the outcome in the series with Mus musculus [5], in the series with Mus musculus [7], in the series with Mus musculus [8] and with Mus musculus [9] was Active. The outcome with Mus musculus [6] and with Mus musculus [10] was inactive.

As to `CC(C)(C)OC(=O)N1CCN(CC(=O)Nc2ccc(Oc3cc(=O)[nH]c4ccccc34)c(F)c2)CC1`, the inhibition at 10 µM in the series on NRK-49F [1] worked out at 89.1%. Also, the viability at 72 h, 10 µM in [11] stood at 86.2%. The IC50 with NRK-49F [12] is 6.12 µM. For the same molecule, in the series with L929, the inhibition result is “Active”.

Consider `CCN(CC)CC(=O)Nc1ccc(Oc2cc(=O)[nH]c3ccccc23)cc1`, for which the inhibition at 10 µM in the series with NRK-49F [1] amounted to 86.1%. Further, the viability at 72 h, 10 µM in [11] is 96.3%. This molecule gave an IC50 with NRK-49F [12] of 5.27 µM. Also, the inhibition result with L929 is “Active”.
